Test results published in ChEMBL document CHEMBL1123358, “Design and synthesis of sodium (beta R*, gamma S*)-4-[[3-(4-acetyl-3-hydroxy-2-propylphenoxy)propyl] thio]-gamma-hydroxy-beta-methylbenzenebutanoate: a novel, selective, and orally active receptor antagonist of leukotriene D4” (J Med Chem, 1986).
Values belong to the molecule of their own block, whether it stands above or below them.

Assays:
Cavia porcellus [1] = assay: In vivo activity against bronchoconstrictions induced by LTD4 (0.2 ug/kg, iv) in anesthetized guinea pig following id administration of compound; format: functional
Summary of the method: (§1)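 Anesthetized, artificially ventilated guinea pigs received a single intraduodenal dose, then iv LTD₄ (0.2 μg/kg) bronchoconstriction challenge. Effective dose is the minimum dose giving more than 50% inhibition of bronchoconstriction within 50 min after dosing, with the number of experiments in parentheses.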

Cavia porcellus [2] = assay: In vivo activity against bronchoconstrictions induced by LTD4 (0.2 ug/kg, iv) in anesthetized guinea pig following iv administration of compound; format: functional
Summary of the method: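 Artificially ventilated, anesthetized guinea pigs were challenged with LTD₄ 0.2 μg/kg iv. Drug was given iv in cumulative doses, 5 min before each successive LTD₄ challenge. ED₅₀ is from one to two determinations, or mean ± SEM where repeated, with n in parentheses.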

Cavia porcellus [3] = species on record: Cavia porcellus; assay: In vitro inhibition of responses induced by LTD4 in Isolated terminal guinea pig ileum segments at 0.1 ug/mL; format: functional
Summary of the method: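 Terminal ileum segments (2.5 cm) in aerated Krebs-bicarbonate with atropine (10⁻⁶ M) and timolol maleate (0.5 μg/mL), held under 1 g passive force. After equilibration, submaximal control contractions to LTD₄ (0.3 ng/mL) were recorded. Test substance was given for 30 s, then the control LTD₄ concentration was re-added and tension was measured. Percent inhibition is at 0.1 μg/mL, mean ± SEM of three determinations.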

[4] = target: T1, Cysteinyl leukotriene receptor 1 (Cavia porcellus, UniProt Q2NNR5); assay: Compound was tested for inhibition of radioligand [3H]LTC4 binding to Cysteinyl leukotriene D4 receptor in guinea pig lung membranes; format: cell membranes, Membrane
T1 sequence (Q2NNR5 whole entry): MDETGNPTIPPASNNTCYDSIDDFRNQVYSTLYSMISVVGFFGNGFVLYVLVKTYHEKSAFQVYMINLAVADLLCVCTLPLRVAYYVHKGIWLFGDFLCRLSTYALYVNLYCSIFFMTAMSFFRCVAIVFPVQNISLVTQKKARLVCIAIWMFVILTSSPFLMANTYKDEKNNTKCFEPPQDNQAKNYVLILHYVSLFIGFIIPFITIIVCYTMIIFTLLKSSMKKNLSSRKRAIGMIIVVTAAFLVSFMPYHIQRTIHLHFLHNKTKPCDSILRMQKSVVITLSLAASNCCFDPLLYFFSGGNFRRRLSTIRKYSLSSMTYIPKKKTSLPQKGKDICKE

[5] = target: T1, Cysteinyl leukotriene receptor 1; assay: Compound was tested for inhibition of radioligand [3H]LTD4 binding to Cysteinyl leukotriene D4 receptor in guinea pig lung membranes; format: cell membranes, Membrane
Cavia porcellus [6] = assay: In vivo activity against bronchoconstrictions induced by LTD4 (0.2 ug/kg, iv) in anesthetized guinea pig administered intraduodenally at 5 mg/kg concentration of compound; format: functional; conditions: route intraduodenal; summary of the method: as §1

Structure (SMILES): CCCc1c(OCCCOc2ccc(C(=O)CCC(=O)O)cc2)ccc(C(C)=O)c1O
ED (Cavia porcellus [1]): 5 mg/kg | ED50 (Cavia porcellus [2]): 1.1 mg/kg | inhibition at 0.1 µg/mL (Cavia porcellus [3]): 49%

Structure (SMILES): CCCc1c(OCCCSc2ccc(CC(=O)O)cc2)ccc(C(C)=O)c1O
ED (Cavia porcellus [1]): 10 mg/kg | ED50 (Cavia porcellus [2]): 1.3 mg/kg | inhibition at 0.1 µg/mL (Cavia porcellus [3]): 65%

Structure (SMILES): CCCc1c(OCCCSc2ccc(C(O)C(C)CC(=O)[O-])cc2)ccc(C(C)=O)c1O.[Na+] (centres undefined)
ED (Cavia porcellus [1]): >10 mg/kg | ED50 (Cavia porcellus [2]): 1.5 mg/kg | inhibition at 0.1 µg/mL (Cavia porcellus [3]): 62%

Structure (SMILES): CCCc1c(OCCCOc2ccc(C(=O)CCC(=O)O)cc2C)ccc(C(C)=O)c1O
ED (Cavia porcellus [1]): >10 mg/kg | inhibition at 0.1 µg/mL (Cavia porcellus [3]): 53%

Structure (SMILES): CCCc1c(OCCCOc2ccc(C(=O)CCC(=O)O)cc2F)ccc(C(C)=O)c1O
ED (Cavia porcellus [1]): 10 mg/kg | ED50 (Cavia porcellus [2]): 1 mg/kg | inhibition at 0.1 µg/mL (Cavia porcellus [3]): 81%

Structure (SMILES): CCCc1c(OCCCSc2ccc(C(=O)CCc3nnn[nH]3)cc2)ccc(C(C)=O)c1O
ED (Cavia porcellus [1]): >10 mg/kg | ED50 (Cavia porcellus [2]): 0.6 mg/kg | inhibition at 0.1 µg/mL (Cavia porcellus [3]): 63%

Structure (SMILES): CCCc1cc(C(=O)CCC(=O)O)ccc1SCCCOc1ccc(C(C)=O)c(O)c1CCC
ED (Cavia porcellus [1]): 10 mg/kg | ED50 (Cavia porcellus [2]): 0.2 mg/kg | inhibition at 0.1 µg/mL (Cavia porcellus [3]): 37%

Structure (SMILES): CCCc1c(OCCCSc2ccc(C(O)CCC(=O)O)cc2)ccc(C(C)=O)c1O (centres undefined)
ED (Cavia porcellus [1]): 10 mg/kg | ED50 (Cavia porcellus [2]): 0.5 mg/kg | inhibition at 0.1 µg/mL (Cavia porcellus [3]): 65%

Structure (SMILES): CCCc1c(OCCCSc2ccc(C(=O)CCC(=O)O)cc2F)ccc(C(C)=O)c1O
ED (Cavia porcellus [1]): 10 mg/kg | ED50 (Cavia porcellus [2]): 1.1 mg/kg | inhibition at 0.1 µg/mL (Cavia porcellus [3]): 82%

Structure (SMILES): CCCc1c(OCCCSc2ccc(C(O)C(C)(C)CC(=O)[O-])cc2)ccc(C(C)=O)c1O.[Na+] (centres undefined)
ED (Cavia porcellus [1]): 5 mg/kg | ED50 (Cavia porcellus [2]): 0.5 mg/kg | inhibition at 0.1 µg/mL (Cavia porcellus [3]): 45%

Ki [4]: 8.6 µM | Ki [5]: 0.4 µM
Structure (SMILES): CCCc1c(OCCCSc2ccc(C(O)[C@@H](C)CC(=O)[O-])cc2)ccc(C(C)=O)c1O.[Na+] (some centres undefined)
ED (Cavia porcellus [1]): 5 mg/kg | ED50 (Cavia porcellus [2]): 0.26 mg/kg | inhibition at 0.1 µg/mL (Cavia porcellus [3]): 73% | inhibition in vivo at 5 mg/kg (Cavia porcellus [6]): > 50%

Structure (SMILES): CCCc1c(OCC(O)CSc2ccc(C(=O)CCC(=O)O)cc2F)ccc(C(C)=O)c1O (centres undefined)
ED (Cavia porcellus [1]): >10 mg/kg | ED50 (Cavia porcellus [2]): 0.9 mg/kg | inhibition at 0.1 µg/mL (Cavia porcellus [3]): 32%

Structure (SMILES): CCCc1c(OCCCSc2ccc(C(=O)CCC(=O)O)cc2)ccc(C(C)=O)c1O
ED (Cavia porcellus [1]): 10 mg/kg | ED50 (Cavia porcellus [2]): 1.1 mg/kg | inhibition at 0.1 µg/mL (Cavia porcellus [3]): 63%

Structure (SMILES): CCCc1c(OCC(O)COc2ccc3c(=O)cc(C(=O)O)oc3c2CCC)ccc(C(C)=O)c1O (centres undefined) [FPL-55712]
ED (Cavia porcellus [1]): >10 mg/kg | ED50 (Cavia porcellus [2]): 0.1 mg/kg | inhibition at 0.1 µg/mL (Cavia porcellus [3]): 83%
